Screening results from PubChem.
In the library only some 1.9% were active in any assay of this set; here they are far more common.
Runt-CBFb FRET – inhibitors of human RUNX1 Runt domain binding to CBFb; Q01196+Q13951; Cerulean-Runt/Venus-CBFb FRET ratio 530/480, 1 h; inhibition, % at 20 µM; 220,000 compounds, 0.46% hits; AID 1496;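 active = inhibition over about 50% at 20 µM in the single-dose screen, limit read from the data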;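 note: 0% = DMSO wells and 100% = excess unlabeled CBFb competitor control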
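Schedule: protein complex preformed 1 h, compound exposure 1 h, room temperature, dark; test system: Cerulean-labeled Runt domain protein; amount: 100 nM per protein; buffer or medium: Tris 50 mM pH 7.5, KCl, K2SO4, 0.01% BSA; read-out: loss of energy transfer signal; detection: FRET fluorescence; controls: 5 µM unlabeled CBFb as full-inhibition high control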
HDAC3 inh – blocks human histone deacetylase 3; recombinant HDAC3, fluorogenic peptide/trypsin coupled, fluorescence; inhibition, % at 8.3 µM; 320,000 compounds, 0.15% hits; in the data active = inhibition above about 26%, passing the limit was not always enough; inconclusive = no clear call, values can overlap the other calls
Target sequence (O15379 whole entry, looked up): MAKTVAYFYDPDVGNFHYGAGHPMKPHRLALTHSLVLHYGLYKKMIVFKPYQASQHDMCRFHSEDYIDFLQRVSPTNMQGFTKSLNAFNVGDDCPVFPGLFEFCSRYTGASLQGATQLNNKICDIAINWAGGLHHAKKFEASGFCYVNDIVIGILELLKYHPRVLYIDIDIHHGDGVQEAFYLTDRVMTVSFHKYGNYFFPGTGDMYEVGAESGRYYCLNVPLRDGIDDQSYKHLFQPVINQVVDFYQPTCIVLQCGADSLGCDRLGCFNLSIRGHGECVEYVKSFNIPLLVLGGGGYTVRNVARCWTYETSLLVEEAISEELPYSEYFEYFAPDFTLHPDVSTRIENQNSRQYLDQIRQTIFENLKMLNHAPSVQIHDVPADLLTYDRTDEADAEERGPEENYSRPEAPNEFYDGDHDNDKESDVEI
Runt-SMMHC FRET – Runt domain-CBFb-SMMHC interaction inhibition | Cerulean-Runt/Venus-CBFb-SMMHC FRET ratio 530/480, 1 h | inhibition, % at 20 µM | 220,000 compounds, 0.74% hits;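 active = mean inhibition across duplicate retests at 20 µM reaching about 50%, limit read from the data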;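 note: 0% = DMSO wells and 100% = wells with excess untagged CBFb-SMMHC; inhibitors lower the FRET ratio by blocking Runt binding to CBFb-SMMHC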
LANA-H2B inh – blocks KSHV LANA binding to histone H2A/H2B; cell-free LANA-H2A/H2B peptide, fluorescence polarization; inhibition, % (test concentration not listed); 320,000 compounds, 0.6% hits; in the data active = inhibition mostly above about 10%, no sharp cut-off; inactive = mostly below about 6.7%
CaV13 FRET inh – Disruptors of the CACNA1D IQ motif to Ca2+-dependent inactivation inhibitor domain association, primary screening, Förster resonance energy transfer in intact living … | HEK cells, CFP/YFP FRET ICDI-IQ, plate reader, 10 min; percent FRET-ratio fall versus neutral wells | inhibition, % at 12.3 µM | 340,000 compounds, 0.098% hits;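 active = mean replicate inhibition of at least 30% and at least 1% of replicates passing that level; inconclusive = only one of the two criteria is met; inactive = neither criterion is met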;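 note: 0% = median of the neutral control wells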
RanGTP-Impb inh – inhibitors of RanGTP-importin-beta interaction, primary screen, biochemical, FRET, CFP-Ran, YFP-importin-beta, homogeneous; cell-free CFP-Ran/YFP-importin-beta FRET ratio; inhibition, % (test concentration not listed); 300,000 compounds, 1.1% hits;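 active = more than half of the replicate wells show a fall in the fluorescence ratio signal beyond about 16%, limit read from the data, passing the limit was not always enough; inconclusive = exactly half of the replicate wells pass the set limit; inactive = fewer than half of replicates pass the limit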;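 note: 0% = DMSO wells and 100% = Ran loaded with GDP instead of GTP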
* = called active by the depositor; ? = inconclusive; . = no result shown; + = active, no number; ! = not confirmed by another sample.

SMILES	Runt-CBFb FRET	HDAC3 inh	Runt-SMMHC FRET	LANA-H2B inh	CaV13 FRET inh	RanGTP-Impb inh
COc1ccc(S(=O)(=O)NCCc2cn3nc(C)c(C)nc3n2)cc1F	.	-19.2	.	4.1	-16.1	17.4*
CCCc1nc(SCC(=O)c2ccc(F)cc2)c2ccccc2n1	16.1	33.2*	29.6	0.2	9.5	0.7
COc1cccc(C(=O)Oc2cc(N)n(S(=O)(=O)c3ccc(C)cc3)n2)c1OC	-0.6	53.4*	3.6	4.7	.	-0.1
CCCCCCOC(=O)c1ccc(NC(=O)c2cc(OC)c(OC)c(OC)c2Br)cc1	-6.0	20.4	-10.8	1.2	-0.1	2.5
CC1=CC(c2ccc(Cl)cc2)n2nc(NC(=O)CCC(=O)O)nc2N1 (stereo not given)	28.8	-54.7	54.4*	-5.3	-5.1	1.4
CCOC(=O)/C(O)=C(\C#N)c1nc2ccccc2[nH]1	32.9	1.6	73.8*	0.4	-3.2	4.5
Cc1nn(-c2ccccc2)c2nc(=O)n(-c3ccccc3)cc12	-3.3	1.1	-4.2	-2.4	-1.0	5.3
O=C(NCCc1ccccc1)C1CCN(c2nc3ccccc3o2)CC1	-2.6	-3.7	-0.2	14.3*	-3.3	4.5
O=C(Cn1nnc(-c2ccc(F)cc2)n1)OCC(=O)c1ccccc1	-1.1	?	-5.8	-1.4	-2.9	19.9*
COc1ccc(Cn2nnnc2C(CC(C)C)N2CCC(C(N)=O)CC2)cc1 (stereo not given)	0.0	7.1	-0.8	-1.2	43.4*	5.3
C=CCn1c(SCC(=O)Nc2ccc(-c3nc4ccc(C)cc4s3)cc2)nnc1-c1ccccc1	4.2	-11.0	1.9	159.1*	-9.2	4.4
CN(C)c1nc(N2CCOCC2)nc(N(c2ccccc2)c2ccccc2)n1	-3.4	.	-6.0	.	-5.0	-1.2
COc1ccc(OC)c(NC(=O)CCNS(=O)(=O)c2ccc3c(c2)c(=O)n(C)c(=O)n3C)c1	1.6	6.4	0.5	8.6	0.1	-1.2
CCOC(=O)c1c(CSc2ccccc2)n(C)c2ccc(O)c(CN3CCOCC3)c12	0.2	6.3	1.6	18.5*	-6.1	4.4
O=c1cc(O)sc2ccccc12	0.1	9.3	2.7	4.5	-0.2	16.5*
O=S(=O)(c1ccc(Cl)cc1)n1cnc2ccccc21	.	-13.2	.	-4.6	-0.7	0.3
COc1ccc(C2=NN(c3ccc(C=O)cc3)C(c3ccccc3)C2)cc1 (stereo not given)	.	-34.1	.	7.5	.	31.4*
CCn1cc(SCC(=O)NC2CCCC2)c2ccccc21	.	-2.7	.	3.2	-5.2	3.0
O=C(COC(=O)c1cnccn1)NCCc1ccc(Cl)cc1Cl	-1.7	-1.6	-2.8	1.4	-5.9	1.1
CCCc1c(C(=O)N/N=C/c2c[nH]c3ccccc23)nnn1-c1nonc1N	.	.	.	.	-6.0	.
COc1ccc(CN2C(=O)C(CC(=O)NCCCN(C)C)CC(C(=O)N(C(C)C)C(C)C)=C2C)cc1 (stereo not given)	.	.	.	.	-5.7	.
CCOC(=O)c1c(C)n(C)c2ccc(O)c(CN3CCN(C)CC3)c12	1.5	-1.9	2.2	-1.6	.	-0.6
C/C(=N\NC(=O)c1nnn(-c2nonc2N)c1C(C)C)c1cc(C)sc1C	.	8.5	.	-3.3	-6.3	97.4*
O=c1oc(Nc2cccc(Cl)c2)nc2ccccc12	-0.5	-1.1	2.1	3.0	4.0	4.1
CCCCOc1ccc(C(=O)NCCN2CCC(n3c(=O)[nH]c4ccccc43)CC2)cc1	.	.	.	.	-9.7	.
SMILES	Runt-CBFb FRET	HDAC3 inh	Runt-SMMHC FRET	LANA-H2B inh	CaV13 FRET inh	RanGTP-Impb inh
CN(C)/N=C/c1ccc(OS(=O)(=O)c2ccccc2)cc1	-2.6	2.0	1.9	-2.7	-4.6	1.1
CC1(C)CC(=O)CC(=Nc2ccc(C(=O)O)cc2)C1	-0.4	3.8	2.6	-5.7	.	44.9*
C=Cc1ccc(Cn2c(C)c(C(=O)NCc3cccc(C)c3)sc2=O)cc1	.	.	.	.	69.1*	.
COCCn1c(=NC(=O)c2ccc(S(=O)(=O)N3CCc4ccccc4C3)cc2)sc2cc(S(N)(=O)=O)ccc21	-6.9	.	-5.5	.	-5.7	0.7
COc1ccc(NC(=S)NC2CC3CCCC(C2)N3C2CC2)cc1 (stereo not given)	0.2	9.7	2.4	-0.1	0.5	2.9
CCOC(=O)C(=O)Cc1nc2ccccc2s1	0.8	.	-0.7	0.5	-4.5	51.8*
